# ChEMBL document CHEMBL3046733, “Comparative toxicity of selected organophosphate insecticides against resistant and susceptible clones of the greenbug, Schizaphis graminum (Homoptera: aphididae)” (J Agric Food Chem, 2000)
# Tests used:
# [1] = molecular target: Acetylcholinesterase (Schizaphis graminum) (UniProt Q9BMJ1); assay: Resistance index, ratio of bimolecular rate constant Ki for AChE in rganophosphate-resistant clone of Schizaphis graminum OR1 to bimolecular rate constant Ki for AChE in organophosphate-susceptible clone of Schizaphis graminum OSS
# Sequence of Acetylcholinesterase (Schizaphis graminum) (Q9BMJ1 as listed by the source): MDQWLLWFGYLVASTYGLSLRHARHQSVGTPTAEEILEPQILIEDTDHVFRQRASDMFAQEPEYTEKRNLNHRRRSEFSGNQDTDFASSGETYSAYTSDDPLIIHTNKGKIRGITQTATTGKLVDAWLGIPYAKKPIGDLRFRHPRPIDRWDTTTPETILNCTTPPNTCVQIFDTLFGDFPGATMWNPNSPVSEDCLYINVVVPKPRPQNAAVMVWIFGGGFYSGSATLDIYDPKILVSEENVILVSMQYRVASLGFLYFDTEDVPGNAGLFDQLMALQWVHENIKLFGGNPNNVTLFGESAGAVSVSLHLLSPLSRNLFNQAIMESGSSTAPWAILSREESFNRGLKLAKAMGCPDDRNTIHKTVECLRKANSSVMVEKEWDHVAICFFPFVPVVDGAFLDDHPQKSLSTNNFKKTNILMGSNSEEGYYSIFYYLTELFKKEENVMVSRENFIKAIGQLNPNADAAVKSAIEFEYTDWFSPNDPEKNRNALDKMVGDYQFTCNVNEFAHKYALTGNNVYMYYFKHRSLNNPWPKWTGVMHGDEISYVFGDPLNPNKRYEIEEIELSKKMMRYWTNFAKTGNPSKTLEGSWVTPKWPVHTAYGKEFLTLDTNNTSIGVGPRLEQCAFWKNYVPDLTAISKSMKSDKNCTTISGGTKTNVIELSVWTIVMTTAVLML
# Acetylcholinesterase [2] = molecular target: T1, Acetylcholinesterase (Schizaphis graminum, UniProt Q9BMJ1); assay: Inhibition of AChE in organophosphate-resistant clone of Schizaphis graminum OR1 adult or last-instar nymphs homogenates assessed as bimolecular rate constant pre-incubated with compound for 2 min at 25 degC before addition of ATC and DTNB solution
# T1 sequence (Q9BMJ1 whole entry): as the sequence (Q9BMJ1 as listed by the source) above
# Summary of the method: (§1)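 Clones mass-reared on whole sorghum plants (hybrid NC+ 160) at 25 ± 2 °C with a 16:8 h L/D photoperiod. Greenbug AChE was preincubated with an organophosphate oxon inhibitor for 2 min at 25 °C. Residual AChE activity was then measured as a percentage of an inhibitor-free control.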
# [3] = molecular target: Acetylcholinesterase (Schizaphis graminum) (UniProt Q9BMJ1); assay: Resistance index, ratio of bimolecular rate constant Ki for AChE in rganophosphate-resistant clone of Schizaphis graminum OR2 to bimolecular rate constant Ki for AChE in organophosphate-susceptible clone of Schizaphis graminum OSS
# Acetylcholinesterase [4] = molecular target: T1, Acetylcholinesterase; assay: Inhibition of AChE in organophosphate-susceptible clone of Schizaphis graminum OSS adult or last-instar nymphs homogenates assessed as bimolecular rate constant pre-incubated with compound for 2 min at 25 degC before addition of ATC and DTNB solution; summary of the method: as §1
# Acetylcholinesterase [5] = molecular target: T1, Acetylcholinesterase; assay: Inhibition of AChE in organophosphate-resistant clone of Schizaphis graminum OR2 adult or last-instar nymphs homogenates assessed as bimolecular rate constant pre-incubated with compound for 2 min at 25 degC before addition of ATC and DTNB solution; summary of the method: as §1
# Schizaphis graminum [6] = assay: Insecticidal activity against organophosphate-susceptible clone of Schizaphis graminum OSS adult or last-instar nymphs assessed as insect mortality after 8 hr; assay type: functional
# Schizaphis graminum [7] = assay: Resistance index, ratio of LC50 for organophosphate-resistant clone of Schizaphis graminum OR2 adult or last-instar nymphs to LC50 for organophosphate-susceptible clone of Schizaphis graminum OSS adult or last-instar nymphs; assay type: functional; set-up: reference not given here
# Schizaphis graminum [8] = assay: Insecticidal activity against organophosphate-resistant clone of Schizaphis graminum OR2 adult or last-instar nymphs assessed as insect mortality after 8 hr; assay type: functional; details: OR2, 8 h
# Schizaphis graminum [9] = assay: Resistance index, ratio of LC50 for organophosphate-resistant clone of Schizaphis graminum OR1 adult or last-instar nymphs to LC50 for organophosphate-susceptible clone of Schizaphis graminum OSS adult or last-instar nymphs; assay type: functional; set-up: reference not given here
# Schizaphis graminum [10] = assay: Insecticidal activity against organophosphate-resistant clone of Schizaphis graminum OR1 adult or last-instar nymphs assessed as insect mortality after 8 hr; assay type: functional; details: OR1, 8 h
Compound,Ratio [1],Ki (Acetylcholinesterase [2]) [M⁻¹ s⁻¹],Ratio [3],Ki (Acetylcholinesterase [4]) [M⁻¹ s⁻¹],Ki (Acetylcholinesterase [5]) [M⁻¹ s⁻¹],LC50 (Schizaphis graminum [6]) [µg/mL],RatioLC50 (Schizaphis graminum [7]),LC50 (Schizaphis graminum [8]) [µg/mL],RatioLC50 (Schizaphis graminum [9]),LC50 (Schizaphis graminum [10]) [µg/mL]
COP(=O)(OC)Oc1ccc([N+](=O)[O-])cc1 [DIMETHYL 4-NITROPHENYL PHOSPHATE],2.1,0.0225,2.2,0.0483,0.0217,,,,,
CCOP(=O)(OCC)Oc1ccc([N+](=O)[O-])cc1 [PARAOXON],1.8,0.0135,2,0.0237,0.012,,,,,
COP(=S)(OC)Oc1ccc([N+](=O)[O-])cc1 [METHYL PARATHIONE],,,,,,0.031,41.3,1.27,11.1,0.34
CNC(=O)CSP(=O)(OC)OC [Omethoate],3.8,0.0207,3.5,0.077,0.0222,0.21,30.6,6.28,38.9,8.01
CCOP(=O)(OCC)SCCSCC [demeton S],1.3,0.0437,1.3,0.0575,0.0447,,,,,
CCOP(=S)(OCC)Oc1nc(Cl)c(Cl)cc1Cl [CHLORPYRIFOS],,,,,,0.036,53.8,1.96,10.6,0.39
CCSCCSP(=O)(OC)OC [demeton-S-methyl],,0.0685,,0.101,0.0725,,,,,
CCOP(=S)(OCC)Oc1ccc([N+](=O)[O-])cc1 [PARATHION],,,,,,0.2,326.9,64.8,40.8,8.07
CCOP(=S)(OCC)SCCSCC [DISULFOTON],,,,,,0.16,93.7,15.1,39.6,6.37
